Most compounds without a hit are left out; they make up all but 1.4% or so of the library.
CAL PDZ FP-1: blocks peptide binding to the human CAL PDZ domain. inhibition, % at 24.9 µM. purified CAL PDZ, TMR-peptide fluorescence polarization, 1 h. hit rate 0.92% among 300,000. Q9HD26. AID 602252;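 active = mean inhibition of at least 30% with at least half of replicates also reaching 30%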;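 also: 0% = DMSO neutral control and 100% = excess unlabeled competitor peptide PRC23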
DYRK1A inh: inhibitors of rat Dyrk1A kinase | Q63470 | ADP-Glo luminescence, NFATc1 peptide | inhibition, % at 12.5 µM | hit rate 0.43% among 310,000 | AID 504441; in the data active = inhibition above about 50%;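 also: plate controls were vehicle with enzyme for no effect and no enzyme for full effect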
ARNT TACC3 PPI: disrupts binding between human ARNT and TACC3. inhibition, % at 9.99 µM. AID 623870. Q9Y6A5. AlphaScreen His-ARNT PAS-B/GST-TACC3 binding, luminescence; TACC3 fragment carries E629A point mutation. hit rate 0.66% among 390,000;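 active = mean inhibition of replicates at least 50% and at least half of replicates each reaching 50%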;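 also: 0% = complete ARNT plus TACC3 wells and 100% = ARNT alone without TACC3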
CAL PDZ FP-2: blocks peptide binding to human CAL PDZ domain | purified CAL PDZ, TMR-peptide fluorescence polarization, 1 h | inhibition, % at 20 µM | hit rate 0.02% among 330,000 | AID 504414;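 active = highest replicate inhibition of at least 40%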;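 also: plate controls were DMSO neutral control wells for no effect and unlabeled competitor peptide control wells for full effect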
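material = purified tagged CAL PDZ domain construct (CerCALP) | compound dosing = 20 µM, one dose | times = 1 h at RT | measured by = fluorescence polarization from S- and P-plane intensities, G-factor corrected | read-out = inhibition from polarization loss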
Starred values were filed as active, the others as inactive; x = not tested or not shown; + = active, no number.

SMILES | CAL PDZ FP-1 | DYRK1A inh | ARNT TACC3 PPI | CAL PDZ FP-2
O=C(N/N=C/c1cc2c(cc1Cl)OCO2)c1ccncc1 | 0 | 1 | 1 | -3
COCC#Cc1cnc2c(c1)C(=O)N([C@H](C)CO)C[C@@H](C)[C@H](CN(C)S(C)(=O)=O)O2 | x | x | -7 | x
COc1ccc(NC(=O)CSc2nnc(C)n2Cc2ccccc2)cc1 | -14 | 1 | 28 | -2
CC(=O)CSc1nc2c(c(=O)[nH]c(=O)n2C)n1Cc1cccc(Br)c1 | 57* | 2 | -2 | -1
COc1ccccc1C(CNC(=O)c1ccc(NS(=O)(=O)c2ccc(F)c(C)c2)cc1)N1CCCC1 (configuration not stated) | 1 | -8 | -21 | -3
Oc1ccccc1-c1cc(-c2ccc(F)cc2)n[nH]1 | 34* | -7 | -4 | -1
COc1cccc(NC(=O)c2cccc(C(=O)Nc3cccc(OC)c3)c2)c1 | 1 | -4 | -3 | 0
O=[N+]([O-])c1cccc(C=NNc2ccc3ccccc3n2)c1O | -7 | 11 | 72* | 1
CCC(=O)N1CCCCN2[C@H](C1)[C@@H](c1ccc(C#Cc3ccccc3F)cc1)[C@@H]2CO | x | x | -6 | x
O=C([C@H]1[C@H](CO)[C@H]2Cn3c(cccc3=O)[C@H]2N1CCC(F)(F)F)N1CCCCC1 | x | x | + | x
O=C(Nc1ccc(Cl)c([N+](=O)[O-])c1)c1ccc2c(c1)OCCO2 | 30* | 1 | -2 | 17
C=CCNc1nc2c3ccccc3n(C(C)=O)c2s1 | 11 | -4 | + | -2
CC(C)CC#Cc1cnc2c(c1)C(=O)N([C@H](C)CO)C[C@H](C)[C@@H](CN(C)Cc1cccc(F)c1)O2 | x | x | 4 | x
CC(O)CNCCCOc1cccc(C(F)(F)F)c1 (configuration not stated) | 6 | 0 | -3 | 0
COc1ccc(NC(=O)N(C)C[C@@H]2Oc3c(NC(=O)c4ccc(-c5nccs5)cc4)cccc3C(=O)N([C@@H](C)CO)C[C@@H]2C)cc1 | x | x | -2 | x
O=C(CCN1CCCCC1)N[C@H]1CC[C@@H](CCNC(=O)c2cc(Cl)cc(Cl)c2)O[C@H]1CO | x | x | -34 | x
O=C1CSC(c2ccccc2[N+](=O)[O-])N1CCc1ccccc1 (configuration not stated) | 70* | 4 | 4 | 0
C[C@H]1CN([C@@H](C)CO)S(=O)(=O)c2ccc(-c3cccnc3)cc2O[C@@H]1CN(C)C(=O)C1CCCCC1 | x | x | 4 | x
Cc1ccc(CN(C)C(=O)C2CCC(=O)N(C3CCCCCC3)C2)cc1 (configuration not stated) | 39* | 2 | -4 | 0
CC(=O)[C@H]1[C@@H]2C(=O)N(c3cccc(Cl)c3)C(=O)[C@@H]2[C@H]2c3ccccc3C=CN21 | 0 | 3 | 24* | 0
COc1ccc(C2CC(c3ccccc3OC(C)=O)=NN2C(=O)/C=C/c2ccccc2)cc1 (configuration not stated) | 52* | -3 | 8 | -1
CCCCNc1nc(=S)[nH]c2cc(OC)c(OC)cc12 | 1 | 3 | 60* | -2
Cc1cccc(NC(=S)N2CCCCC2)c1 | -2 | -2 | -12 | -1
O=C1NC2(CCCCCC2)C(=O)N1Cc1ccccc1Br | 48* | 1 | -3 | 0
C[C@@H]1CN([C@@H](C)CO)C(=O)c2cccc(NS(=O)(=O)c3cccs3)c2O[C@@H]1CN(C)C(=O)NC1CCCCC1 | x | x | -8 | x
SMILES | CAL PDZ FP-1 | DYRK1A inh | ARNT TACC3 PPI | CAL PDZ FP-2
C[C@H]1CCCCO[C@@H](CN(C)C(=O)Nc2ccc3c(c2)OCO3)[C@@H](C)CN([C@@H](C)CO)C(=O)c2cc(N(C)C)ccc2O1 | x | x | 3 | x
CC(C)NC(=O)Nc1ccc2c(c1)C(=O)N([C@H](C)CO)C[C@H](C)[C@H](CN(C)S(=O)(=O)c1ccc(Cl)cc1)O2 | x | x | -9 | x
CCCCNC(=O)CSc1nc(CCC)nc2ccccc12 | 30* | -3 | -1 | 0
O=C(OCC(=O)N1CCCc2ccccc21)c1cc(S(=O)(=O)N2CCOCC2)ccc1O | 65* | 2 | x | 0
COc1ccc(C(=O)Nc2ccnc(-c3cccnc3)n2)cc1 | -1 | 31 | -7 | -1
CC(C)NC(=O)N[C@@H]1C=C[C@H](CC(=O)NCCCN(C)C)O[C@@H]1CO | x | x | -23 | x
COc1ccc(NC(=O)N(C)C[C@@H]2OCCCC[C@H](C)Oc3ccc(NC(=O)Nc4ccc(C(F)(F)F)cc4)cc3C(=O)N([C@H](C)CO)C[C@@H]2C)cc1 | x | x | 2 | x
CN(C)c1ccc(NC2=C(Cl)C(=O)c3ccccc3C2=O)cc1 | 2 | 11 | 53* | 0
CC1=NN2C(=N)/C(=C\c3ccc(SCc4ccccc4)o3)C(=O)N=C2S1 | 55* | 2 | 6 | -1
S=c1[nH]nc(-c2ccc3ccccc3n2)n1-c1ccc(Cl)cc1 | -2 | 9 | x | 0
O=C(COc1ccc(Br)cc1)OCC(=O)N1CCOCC1 | x | 3 | -27 | 0
Cc1cccc(-c2ccc([C@@H]3[C@H](CO)N4CCCCN(S(=O)(=O)c5ccccc5C)C[C@@H]34)cc2)c1 | x | x | -4 | x
Cc1ccc(C)c(S(=O)(=O)N2CCCOC2CNC(=O)C(=O)NCc2ccco2)c1 (configuration not stated) | -3 | -1 | -3 | 0
Cc1ccc(NC(=S)N(CCN2CCOCC2)Cc2cc3cc4c(cc3[nH]c2=O)OCO4)cc1 | 52* | -1 | -1 | -1
CCNc1nc(OCCNS(=O)(=O)c2cc(C)ccc2C)nc(N(C)C)n1 | -1 | 3 | -9 | -1
O=C(CN1CCN(CC(=O)Nc2cccc(F)c2)CC1)Nc1ccc(-c2ccccc2)cc1 | 58* | -4 | -1 | -1
CC(=O)NC(c1cccc([N+](=O)[O-])c1)c1ccc2cccnc2c1O (configuration not stated) | -2 | -2 | 21 | 0
O=C(N/N=C\c1ccncc1)c1ccccc1O | -7 | 2 | 5 | -2
C[C@@H]1CN([C@@H](C)CO)C(=O)c2cccc(NC(=O)C3CC3)c2O[C@H]1CN(C)S(C)(=O)=O | x | x | -18 | x
O=C(C1CCN(S(=O)(=O)c2cccc3cccnc23)CC1)N1CCN(Cc2ccccc2)CC1 | -3 | 0 | 6 | -2
O=C(C[C@H]1CC[C@@H]2[C@H](COC[C@H](O)CN2Cc2ccc(F)cc2)O1)NCc1ccncn1 | x | x | -1 | x
O=C(NC(=S)NNC(=O)c1ccccc1O)c1ccc(F)cc1 | 4 | -1 | 19* | 0
Cc1cc(C)n(Cc2ccccc2Cl)n1 | 41* | x | -4 | x
CN(C)c1ccc(/C=C(\NC(=O)c2ccccc2)C(=O)NCCCn2ccnc2)cc1 | -3 | 2 | 54* | -3
COc1cccc(C=NNC(=O)c2ccncc2)c1O | x | x | 69* | -1
CCOc1ccc2c(c1)C(C)=CC(C)(C)N2C(=O)Nc1ccccc1 | -3 | -1 | 48* | 1
CO[C@H]1CC[C@H]2CCOc3ccc(C#N)cc3C(=O)N(C)C[C@@H](OC)[C@H](C)C(=O)N(C)C[C@H]1O2 | x | x | -5 | x
CCn1nc(C(=O)Nc2cc(Cl)ccc2-n2cncn2)c2ccccc2c1=O | 58* | -3 | 3 | -1
C[C@H]1CN([C@@H](C)CO)S(=O)(=O)c2ccc(-c3cccnc3)cc2O[C@@H]1CN(C)C(=O)CN(C)C | x | x | -1 | x
CCCN1CCC(NC(=O)Nc2cc(Cl)ccc2OC)CC1 | 36* | 1 | 1 | -1

Assay outcomes deposited in PubChem BioAssay by Broad Institute.
